Data set [1] in a line: folding enthalpy; higher = less favourable; fluorescence melt of hairpins on a sequencing array, two-state fit. Particulars: sodium 0.088 M. The essentials: (§1)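 Two-state fits, bootstrapped, provided melting temperature and folding enthalpy from Cy3 fluorescence normalised to pre-quench Cy3 and to control constructs. Library hairpins with annealed Cy3 and quencher oligos were imaged on a sequenced MiSeq flow cell in 50 mM Na-HEPES pH 8.0, 25 mM NaCl, at 2.5 °C intervals up to 60 °C. Four replicates were combined with inverse-variance weighting. A 9.35 °C upward shift was applied to fitted temperatures to match UV melts.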

Data set [2] in a line: melting temperature; fluorescence melt of hairpins on a sequencing array, two-state fit, raised by 9.35 °C to match UV melts. As to conditions: sodium 0.088 M. An outline of the steps:
as §1

Regarding GGAATAGGAAACTATTCC (((((((....))))))), the folding enthalpy in data set [1] is -41.4 kcal/mol. Further, in data set [2], the Tm was 52.7 °C.

For CGCCCCCGGAAACGGGCG (((..(((....)))))), the folding enthalpy in data set [1] was -13.8 kcal/mol. The Tm in data set [2] worked out at 54.3 °C.

For the sequence GATCCAGCGTGGATC ((((((...)))))), the folding enthalpy in data set [1] is -27.4 kcal/mol. Moreover, the Tm in data set [2] came to 50.5 °C.

Take GATCGAAACGTCGATC ((((((....)))))): the folding enthalpy in data set [1] is -41.4 kcal/mol. In data set [2], the Tm turned out to be 50.3 °C.

In the case of ATGCTGAAAAGCAT (((((....))))), the folding enthalpy in data set [1] is -18.6 kcal/mol. Further, the Tm in data set [2] worked out at 50.8 °C.

For GTTAGTGGAAACACTGAC ((.((((....)))).)), in data set [1], the folding enthalpy was -24.2 kcal/mol. For the same sequence, the Tm in data set [2] was determined as 44.7 °C.

Regarding GAACCGGGAAACCGATTC (((.(((....))).))), the folding enthalpy in data set [1] is -26.4 kcal/mol. Moreover, the Tm in data set [2] amounted to 39.2 °C.

Consider GTGATTCGAAAGAACCAC (((.(((....))).))), for which the folding enthalpy in data set [1] was -33.2 kcal/mol. Besides, the Tm in data set [2] turned out to be 44.8 °C.

Take GATCATGACCATGATC ((((((....)))))): in data set [1], the folding enthalpy was -41.5 kcal/mol. Besides, in data set [2], the Tm worked out at 55.2 °C.

Take GATCTGCAGGCAGATC ((((((....)))))): the folding enthalpy in data set [1] is -32.7 kcal/mol. In data set [2], the Tm is 60.2 °C.

Take GAAATCGAAAGATTTC ((((((....)))))): the folding enthalpy in data set [1] was -32.5 kcal/mol. In data set [2], the Tm was determined as 55.9 °C.

On to GATCTGTCGTCAGATC ((((((....)))))), for which the folding enthalpy in data set [1] is -37.6 kcal/mol. Also, the Tm in data set [2] amounted to 50.5 °C.

On to GTCGCTGGAAACAGCAAC ((.((((....)))).)), for which, in data set [1], the folding enthalpy was -15 kcal/mol. Besides, in data set [2], the Tm was 41.7 °C.

For GAGAGCCGAAAGGCCCTC (((.(((....))).))), in data set [1], the folding enthalpy was -18.3 kcal/mol. Besides, in data set [2], the Tm was 51.3 °C.

With GCGGCGTCCGC ((((...)))), the folding enthalpy in data set [1] was -14.7 kcal/mol. The Tm in data set [2] turned out to be 59.9 °C.

As to GAGTCCGCGAAAGCGCTC (((..(((....)))))), the folding enthalpy in data set [1] was -7.6 kcal/mol. Further, the Tm in data set [2] was 24.8 °C.

Consider GATCTGTGATCAGATC ((((((....)))))), for which, in data set [1], the folding enthalpy is -34 kcal/mol. Also, in data set [2], the Tm turned out to be 49.2 °C.

As for GTTCTAGGAAACTAGAGC (.(((((....))))).), the folding enthalpy in data set [1] was -24.7 kcal/mol. Also, in data set [2], the Tm came to 35.6 °C.

Take GACAGCGAAAGCTCCGTC ((((((....)))..))): the folding enthalpy in data set [1] is -9.29 kcal/mol. Also, the Tm in data set [2] worked out at 34.4 °C.

As to GCGGGCGAAAGCCCCCGC ((((((....)))..))), the folding enthalpy in data set [1] is -11.2 kcal/mol. Also, in data set [2], the Tm was 52.1 °C.

With GATTCAGGAAACCGAATC (((((.(....).))))), in data set [1], the folding enthalpy was -26.2 kcal/mol. Moreover, the Tm in data set [2] was determined as 36 °C.

As to GGCTCTCCGAAAGGAGCC (((..(((....)))))), the folding enthalpy in data set [1] is -15 kcal/mol. The Tm in data set [2] was 49 °C.

For GGTACCGAAAGGTATACC ((((((....)))..))), the folding enthalpy in data set [1] is -15.3 kcal/mol. In addition, the Tm in data set [2] stood at 41.4 °C.

As for GAAACGGAAACGTTTC ((((((....)))))), the folding enthalpy in data set [1] was -39.8 kcal/mol. For the same sequence, the Tm in data set [2] was found to be 55.3 °C.

With GGTTCTGGAAACAGAGTC (..((((....))))..), the folding enthalpy in data set [1] is -11.8 kcal/mol. The Tm in data set [2] turned out to be 28.1 °C.

As for GTCATCGAAAGATCGAC ((((((....))).))), the folding enthalpy in data set [1] is -22.1 kcal/mol. Moreover, in data set [2], the Tm was 35.7 °C.

As for GTTGTGGGAAACCATAGC (.(.(((....))).).), the folding enthalpy in data set [1] was -12.7 kcal/mol. For the same sequence, the Tm in data set [2] amounted to 27.6 °C.

Turning to GATCACGGCGGTGATC ((((((....)))))), the folding enthalpy in data set [1] was -45.6 kcal/mol. Further, the Tm in data set [2] is 58.8 °C.

As to GCGAAGCGAAAGCCGCGC (((..((....))..))), in data set [1], the folding enthalpy is -16.8 kcal/mol. Moreover, in data set [2], the Tm is 61.6 °C.

With GGTCAAGGAAACCTGACC (((((.(....).))))), the folding enthalpy in data set [1] was -30.5 kcal/mol. For the same sequence, the Tm in data set [2] came to 46.5 °C.

Regarding GTTGTCGGAAACGGCAAC ((((.((....)).)))), in data set [1], the folding enthalpy is -37.7 kcal/mol. Further, the Tm in data set [2] amounted to 56.2 °C.

Turning to GCTGGACGAAAGTCAGC (((.(((....)))))), in data set [1], the folding enthalpy was -30.6 kcal/mol. Besides, the Tm in data set [2] stood at 56.1 °C.

Regarding GTTCTTGGAAACAGGAAC ((((.((....)).)))), the folding enthalpy in data set [1] was -34.1 kcal/mol. The Tm in data set [2] worked out at 39.9 °C.

Regarding GAGACCCCGAAAGGGCTC (((..(((....)))))), in data set [1], the folding enthalpy is -22.6 kcal/mol. Further, the Tm in data set [2] was found to be 47.2 °C.

GCAGTCACGAAAGTGTGC (((..(((....)))))): the folding enthalpy in data set [1] is -19.5 kcal/mol. Also, the Tm in data set [2] is 38 °C.

As to GTAAGACGAAAGTCGTAC (((.(((....))).))), the folding enthalpy in data set [1] is -17.8 kcal/mol. For the same sequence, in data set [2], the Tm is 50.4 °C.

Take GCCCCGCGAAAGCCGCGC ((.(.((....)).).)): the folding enthalpy in data set [1] was -13.7 kcal/mol. Also, the Tm in data set [2] is 31.5 °C.

(Values after the array DNA melting data of Ke et al. (doi:10.1101/2024.01.08.574731).)
